# Assay results gathered from unrelated publications.
# Target: Serine/threonine-protein kinase pim-1 (PIM1, Homo sapiens, UniProt P11309)
SMILES,test,setting,remaining binding [%]
Cc1cnn2ncc(-c3ccnc(N(C)C)n3)c2c1,binding,1 µM,80
O=C1NC(c2ccccn2)Sc2ccccc21 (centres unmarked),"cell-free assay, competition with immobilised ligand",1 µM,82
FC(F)(F)Oc1cccc(-c2cnc3ccc(-c4ccncc4)nn23)c1,"cell-free assay, competition with immobilised ligand",5 µM,23
COc1ccnn2ncc(-c3ccnc(N(C)C)n3)c12,binding,1 µM,74
c1cncc(-c2cccc(Nc3nccc(NC4CCCCC4)n3)c2)c1,"binding, competition with immobilised ligand",10 µM,42
COc1ncc2cc3ccccc3nc2c1C#N,"cell-free assay, competition with immobilised ligand",5 µM,87
O=C(NC[C@@H]1[C@H]2CN(C(=O)OCc3cc(C(F)(F)F)cc(C(F)(F)F)c3)C[C@@H]12)c1ccc2[nH]nnc2c1,"cell-free assay, competition with immobilised ligand",1 µM,98
O=C(c1ccc(Nc2ncc(Cl)c(-c3ccc(Cl)s3)n2)cc1)N1CCC(N2CCCC2)CC1,"binding, competition with immobilised ligand",1 µM,87
CC(C)(C)c1ccc(-c2nc(CBr)nn2-c2cccc(O)c2)cc1,"cell-free assay, competition with immobilised ligand",10 µM,90
CNC(=O)Nc1ccc2c(c1)CC[C@@]21OC(=O)N(CC(=O)N(Cc2ccc(F)cc2)[C@@H](C)C(F)(F)F)C1=O,"cell-free assay, competition with immobilised ligand",1 µM,100
C[C@H]1CCN(c2nccc(-c3cnn4ncccc34)n2)C1,binding,1 µM,83
C[C@@H](c1ccc(-n2cnc3c(N)ncnc32)cc1)N1CCc2nn(C)c(Cc3ccccc3)c2C1=O,"binding, competition with immobilised ligand",0.1 µM,97
O=C(NCCCN1CCOCC1)c1ccc(Nc2ncc(Cl)c(-c3ccc(Cl)s3)n2)cc1,"binding, competition with immobilised ligand",1 µM,100
N[C@@H]1CCN(c2nccc(-c3cnn4ncccc34)n2)C1,binding,1 µM,100
FC(F)(F)c1ccc2c(c1)nc(-c1cccnc1)n2C1CC1,"cell-free assay, competition with immobilised ligand",1 µM,94
F[C@@H]1CCN(c2nccc(-c3cnn4ncccc34)n2)C1,binding,1 µM,100
O=C(NCC1CCOCC1)c1n[nH]cc1NC(=O)c1c(F)cccc1F,"binding, competition with immobilised ligand",1 µM,100
Nc1ncc2c(n1)-c1c([nH]c3ccc(C#CC4CC4)cc13)CCCC2,"binding, competition with immobilised ligand",1 µM,73
O=C(O)c1cc(-c2ccc(C3CCNCC3)cc2)c2ccc(-c3ccc(C(F)(F)F)cc3)cc2c1,"cell-free assay, competition with immobilised ligand",1 µM,100
CNC(=O)[C@@H]1CC[C@@H](n2c(-c3ccc4cnccc4c3)nc3ccc(C(=O)NCc4cccc(C(N)=O)c4)cc32)C1,"binding, competition with immobilised ligand",1 µM,100
C[C@H](c1ccc(F)cc1)N(Cc1cccc(C(=O)O)c1)C(=O)c1cnc2ccccc2c1,"cell-free assay, competition with immobilised ligand",1 µM,100
c1cnn2ncc(-c3ccnc(N4CCC45COC5)n3)c2c1,binding,1 µM,71
C[C@@H]1CN(c2ccc3ncc(-c4ccc5[nH]nc(C6CC6)c5c4)n3n2)C[C@H](C)O1,"binding, competition with immobilised ligand",50 nM,66
Cc1cc(C)c(-n2ccn3nc(-c4cccnc4)cc23)cc1NC(=O)c1cc(C#N)cc(S(F)(F)(F)(F)F)c1,"cell-free assay, competition with immobilised ligand",0.1 µM,92
O=C(c1ccc(Nc2ncc(Cl)c(-c3cc4ccccc4s3)n2)cc1)N1CCC(N2CCCC2)CC1,"binding, competition with immobilised ligand",1 µM,84
CN(C)c1nccc(-c2cnn3ncccc23)n1,binding,1 µM,81
